Reference: ChEMBL document CHEMBL1147172, “The synthesis of alpha,beta-unsaturated carbonyl derivatives with the ability to inhibit both glutathione S-transferase P1-1 activity and the proliferation of leukemia cells” (2007)

System: HL-60
Test: Antiproliferative activity against human HL60 cells after 72 hrs
Assay type: functional
Details: HL-60, 72 h
In short: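 HL-60 cells grown in RPMI-1640 with 10% heat-inactivated FBS, penicillin, streptomycin and L-glutamine. Cells seeded at 1 × 10⁵ cells/mL and exposed to a range of compound concentrations for 72 h. Total cells (trypan blue positive and negative) counted by haemocytometer. Treated/untreated cell-number ratio used to calculate GI50.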

`C=C(CCCC)C(=O)c1ccc(OC(C)C(=O)OC)c(C)c1C` (stereo not drawn) and `C=C(CCC)C(=O)c1ccc(OC(C)C(=O)OC)c(C)c1C` (stereo not drawn) are within 1.5-fold of each other in GI50: 5.2 µM for the first, 5.6 µM for the second.

`C=C(CC)C(=O)c1ccc(OCC(=O)O)cc1Br` and `C=C(CC)C(=O)c1ccc(OCC(=O)O)cc1C` cannot be ordered by GI50: > 60 µM for the first, > 60 µM for the second.

Compared with `C=C(CC)C(=O)c1ccc(OCC(=O)OC)c(Cl)c1Cl`, `C=C(CC)C(=O)c1ccc(OCC(=O)O)c(Cl)c1Cl` [ETHACRYNIC ACID] is 11-fold higher in GI50: 3.9 µM for the first, 44.2 µM for the second.

`C=C(CCCC)C(=O)c1ccc(OC(C)C(=O)O)c(C)c1C` (stereo not drawn) and `C=C(CCC)C(=O)c1ccc(OC(C)C(=O)O)c(C)c1C` (stereo not drawn) are within 1.5-fold of each other in GI50: 12.1 µM for the first, 11.2 µM for the second.

`C=C(C)C(=O)c1ccc(OC(C)C(=O)OC)c(C)c1C` (stereo not drawn) and `C=C(CC)C(=O)c1ccc(OC(C)C(=O)OC)c(C)c1C` (stereo not drawn) are within 1.5-fold of each other in GI50: 6 µM for the first, 4.6 µM for the second.

`C=C(CCC)C(=O)c1ccc(OCC(=O)O)c(C)c1C` and `C=C(CCCC)C(=O)c1ccc(OCC(=O)O)c(C)c1C` are within 1.5-fold of each other in GI50: 19.3 µM for the first, 14.4 µM for the second.

`C=C(CC)C(=O)c1ccc(OC(C)C(=O)O)cc1Cl` (stereo not drawn) and `C=C(C)C(=O)c1ccc(OC(C)C(=O)O)cc1Cl` (stereo not drawn) cannot be ordered by GI50: > 60 µM for the first, > 60 µM for the second.

`C=C(CC)C(=O)c1ccc(OC(C)C(=O)O)cc1Br` (stereo not drawn) and `C=C(C)C(=O)c1ccc(OC(C)C(=O)O)cc1Br` (stereo not drawn) cannot be ordered by GI50: > 60 µM for the first, > 60 µM for the second.

`C=C(CC)C(=O)c1ccc(OCC(=O)O)cc1Cl` and `C=C(C)C(=O)c1ccc(OCC(=O)O)cc1Cl` cannot be ordered by GI50: > 60 µM for the first, > 60 µM for the second.

`C=C(C)C(=O)c1ccc(OC(C)C(=O)O)cc1C` (stereo not drawn) and `C=C(CC)C(=O)c1ccc(OC(C)C(=O)O)cc1C` (stereo not drawn) cannot be ordered by GI50: > 60 µM for the first, > 60 µM for the second.

`C=C(CCCC)C(=O)c1ccc(OCC(=O)OC)c(C)c1C` and `C=C(CCC)C(=O)c1ccc(OCC(=O)OC)c(C)c1C` are the same in GI50: 8.6 µM for the first, 8.6 µM for the second.

For `C=C(C)C(=O)c1ccc(OCC(=O)O)cc1C`, the GI50 was > 60 µM.
